From ChEMBL document CHEMBL4020843, “Ligand-Based NMR Study of C-X-C Chemokine Receptor Type 4 (CXCR4)-Ligand Interactions on Living Cancer Cells” (J Med Chem, 2018)
pIC50: −log10 of the molar value. Blank lines part the entries; values can stand above or below the molecule they belong to. Activity calls are given as the source filed them. The rule behind the calls is not given here. Residues, ends and D or L forms follow the SMILES beside them.

Columns and labels:
[1] = Stability in human CCRF-CEM cells up to 2 hrs by NMR spectral analysis; type: ADME, cell-based
[2] = target: T1, C-X-C chemokine receptor type 4 (Homo sapiens, UniProt P61073); assay: Binding affinity to CXCR4 in human CCRF-CEM cell membranes in presence of plerixafor by WaterLOGSY-NMR method
T1 sequence (P61073 whole entry): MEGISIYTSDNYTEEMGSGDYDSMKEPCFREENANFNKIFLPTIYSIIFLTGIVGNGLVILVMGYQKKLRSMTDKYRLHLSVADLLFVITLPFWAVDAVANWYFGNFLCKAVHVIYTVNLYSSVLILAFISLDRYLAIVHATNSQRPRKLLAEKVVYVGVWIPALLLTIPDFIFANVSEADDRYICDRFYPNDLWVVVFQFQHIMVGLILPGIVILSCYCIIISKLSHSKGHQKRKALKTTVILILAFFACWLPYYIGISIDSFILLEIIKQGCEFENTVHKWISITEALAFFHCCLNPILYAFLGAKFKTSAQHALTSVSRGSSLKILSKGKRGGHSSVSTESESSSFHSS
In short: (§1)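 Pellet of 20 x 10^6 intact cells (CCRF-CEM, CXCR4-null CHO or CXCR4-stably transfected CHO) resuspended in 450 µL PBS pH 7.4 plus 50 µL 2H2O. Peptide added for STD, WaterLOGSY or trNOESY 1H NMR. Spectra of peptide alone and of cells alone acquired as reference. Competition run by adding plerixafor to the indicated concentration (0.010–0.100 mM in STD). STD/WaterLOGSY read as signal-to-noise ratio.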

[3] = Half life in human plasma by HPLC analysis; type: ADME, cell-free
In short: (§2)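 Peptide in sterile water mixed with 90% human serum and incubated at 37 °C. Aliquots taken at 0, 15, 30, 60 and 120 min, precipitated with ACN/0.1% TFA and centrifuged (12 000 rpm, 15 min, 4 °C). Supernatant analysed by RP-HPLC with a 10–90% ACN (0.1% TFA) gradient over 20 min. Relative peptide level taken from A230 peak integration.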

[4] = target: T1, C-X-C chemokine receptor type 4; assay: Binding affinity to CXCR4 in human CCRF-CEM cell membranes assessed as signal to noise ratio by STD-NMR method; in short: as §1
[5] = target: T1, C-X-C chemokine receptor type 4; assay: Binding affinity to CXCR4 in human CCRF-CEM cell membranes assessed as signal to noise ratio in presence of 0.02 mM plerixafor by STD-NMR method; in short: as §1
[6] = target: T1, C-X-C chemokine receptor type 4; assay: Binding affinity to CXCR4 in human CCRF-CEM cell membranes assessed as signal to noise ratio in presence of 0.01 mM plerixafor by STD-NMR method; in short: as §1
Plasma [7] = assay: Drug metabolism in human plasma assessed as [Cys-Arg-Phe-Phe-Cys]-COOH metabolite formation after 15 to 30 mins by ESI-RP-HPLC analysis; type: ADME, cell-free; in short: as §2
[8] = target: T1, C-X-C chemokine receptor type 4; assay: Binding affinity to CXCR4 in human CCRF-CEM cell membranes assessed as signal to noise ratio in presence of 0.1 mM plerixafor by STD-NMR method; in short: as §1
[9] = target: T1, C-X-C chemokine receptor type 4; assay: Binding affinity to CXCR4 in human CCRF-CEM cell membranes assessed as signal to noise ratio in presence of 0.05 mM plerixafor by STD-NMR method; in short: as §1
[10] = target: T1, C-X-C chemokine receptor type 4; assay: Binding affinity to CXCR4 in human CCRF-CEM cell membranes by WaterLOGSY-NMR method; in short: as §1
[11] = target: T1, C-X-C chemokine receptor type 4; assay: Antagonist activity at CXCR4 in human CCRF-CEM cells assessed as inhibition of PE-conjugated 12G5 antibody binding; type: cell-based
In short: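 CCRF-CEM cells (5 × 10^5) preincubated 30 min at 37 °C, 5% CO2 with peptide at 0.01, 0.1, 1 and 10 µM in PBS plus 0.2% BSA and 0.1% NaN3. Then labeled 30 min with PE anti-CXCR4 antibody clone 12G5. IC50 taken as concentration reducing 12G5 binding by 50%, reported as mean ± SD.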

Cricetulus griseus = species: Cricetulus griseus; assay: Binding affinity to CHO cell membranes assessed as signal to noise ratio by STD-NMR method; in short: as §1
[12] = target: T1, C-X-C chemokine receptor type 4; assay: Binding affinity to CXCR4 (unknown origin) expressed in CHO cell membranes assessed as signal to noise ratio by STD-NMR method; in short: as §1
Plasma [13] = assay: Drug level in human plasma treated with (4R,7S,10S,13S,16R)-16-((S)-2-((S)-2-amino-5-guanidinopentanamido)propanam(4R,7S,10S,13S,16R)-16-((S)-2-((S)-2-amino-5-guanidinopentanamido)propanamido)-7,10-dibenzyl-13-(3-guanidinopropyl)-6,9,12,15-tetraoxo-1,2-dithia-5,8,11,14-tetraazacycloheptadecane-4-carboxylic acid after 15 to 30 mins by ESI-RP-HPLC analysis; type: ADME, cell-free; in short: as §2
[14] = Stability in human CCRF-CEM cells up to 6 hrs by NMR spectral analysis; type: ADME, cell-based
Plasma [15] = assay: Stability in human plasma up to 120 mins by ESI-RP-HPLC analysis; type: ADME, cell-free; conditions: 2 h; in short: as §2

Stability [1]: Unstable
Activity [2]: inactive
half-life [3]: 22 min
Ratio [4]: 13.3
Ratio [5]: 6.3
Ratio [6]: 7.2
Drug metabolism (Plasma [7]): Metabolite_Detected
Ratio [8]: 5.9
Ratio [9]: 6.1
Activity [10]: Active
Structure (SMILES): C[C@H](NC(=O)[C@@H](N)CCCNC(=N)N)C(=O)N[C@H]1CSSC[C@@H](C(=O)O)NC(=O)[C@H](Cc2ccccc2)NC(=O)[C@H](Cc2ccccc2)NC(=O)[C@H](CCCNC(=N)N)NC1=O

pIC50 [11]: < 5.00
Ratio (Cricetulus griseus): 8.2
Ratio [12]: 9.6
Structure (SMILES): C[C@H](NC(=O)[C@H](N)CCCNC(=N)N)C(=O)N[C@H]1CSSC[C@@H](C(=O)O)NC(=O)[C@H](Cc2ccccc2)NC(=O)[C@H](Cc2ccccc2)NC(=O)[C@H](CCCNC(=N)N)NC1=O

Drug metabolism (Plasma [13]): Metabolite_Detected
Structure (SMILES): N=C(N)NCCC[C@@H]1NC(=O)[C@@H](N)CSSC[C@@H](C(=O)O)NC(=O)[C@H](Cc2ccccc2)NC(=O)[C@H](Cc2ccccc2)NC1=O (HELM PEPTIDE1{C.R.F.F.C}$PEPTIDE1,PEPTIDE1,1:R3-5:R3$$$V2.0)

pIC50 [11]: < 5.00
Ratio (Cricetulus griseus): 11.7
Ratio [12]: 10.2
Structure (SMILES): C[C@@H]1NC(=O)[C@H](Cc2ccccc2)NC(=O)[C@@H](NC(=O)[C@H](CCCNC(=N)N)NC(=O)[C@@H](N)Cc2ccccc2)CSSC[C@@H](C(=O)O)NC(=O)[C@H](CCCNC(=N)N)NC1=O (HELM PEPTIDE1{F.R.C.F.A.R.C}$PEPTIDE1,PEPTIDE1,3:R3-7:R3$$$V2.0)

Structure (SMILES): C[C@H](NC(=O)C1CCN(C(=N)N)CC1)C(=O)N[C@H]1CSSC[C@@H](C(=O)O)NC(=O)[C@H](Cc2ccccc2)NC(=O)[C@H](Cc2ccccc2)NC(=O)[C@H](CCCNC(=N)N)NC1=O (HELM PEPTIDE1{[N=C(N)N1CCC(C(=O)[*:2])CC1].A.C.R.F.F.C}$PEPTIDE1,PEPTIDE1,3:R3-7:R3$$$V2.0)
pIC50 [11]: < 5.00

pIC50 [11]: < 5.00
Structure (SMILES): C[C@H](NC(=O)CCCNC(=N)N)C(=O)N[C@H]1CSSC[C@@H](C(=O)O)NC(=O)[C@H](Cc2ccccc2)NC(=O)[C@H](Cc2ccccc2)NC(=O)[C@H](CCCNC(=N)N)NC1=O (HELM PEPTIDE1{[N=C(N)NCCCC(=O)[*:2]].A.C.R.F.F.C}$PEPTIDE1,PEPTIDE1,3:R3-7:R3$$$V2.0)

Structure (SMILES): C[C@H](NC(=O)c1ccc(NC(=N)N)cc1)C(=O)N[C@H]1CSSC[C@@H](C(=O)O)NC(=O)[C@H](Cc2ccccc2)NC(=O)[C@H](Cc2ccccc2)NC(=O)[C@H](CCCNC(=N)N)NC1=O (HELM PEPTIDE1{[N=C(N)Nc1ccc(C(=O)[*:2])cc1].A.C.R.F.F.C}$PEPTIDE1,PEPTIDE1,3:R3-7:R3$$$V2.0)
pIC50 [11]: < 5.00

half-life [3]: > 120 min
Ratio [4]: 10
pIC50 [11]: 5.49
Stability [14]: Stable
Ratio (Cricetulus griseus): 12.5
Ratio [12]: 35.9
Stability (Plasma [15]): Stable
Structure (SMILES): C[C@H](NC(=O)c1cccc(NC(=N)N)c1)C(=O)N[C@H]1CSSC[C@@H](C(=O)O)NC(=O)[C@H](Cc2ccccc2)NC(=O)[C@H](Cc2ccccc2)NC(=O)[C@H](CCCNC(=N)N)NC1=O (HELM PEPTIDE1{[N=C(N)Nc1cccc(C(=O)[*:2])c1].A.C.R.F.F.C}$PEPTIDE1,PEPTIDE1,3:R3-7:R3$$$V2.0)

Activity [10]: Active
Structure (SMILES): CC(=O)N[C@@H](CCCNC(=N)N)C(=O)N[C@@H](C)C(=O)N[C@H]1CSSC[C@@H](C(=O)O)NC(=O)[C@H](Cc2ccccc2)NC(=O)[C@H](Cc2ccccc2)NC(=O)[C@H](CCCNC(=N)N)NC1=O (HELM PEPTIDE1{[ac].R.A.C.R.F.F.C}$PEPTIDE1,PEPTIDE1,4:R3-8:R3$$$V2.0)
